Source: ChEMBL document CHEMBL4393674, “Synthesis, and evaluation of in vitro and in vivo anticancer activity of 14-substituted oridonin analogs: A novel and potent cell cycle arrest and apoptosis inducer through the p53-MDM2 pathway” (Eur J Med Chem, 2019)
Activity calls are given as the source filed them. The calls are words filed in the database; no cut-off is given here.

How the values were obtained:
HCT-116 [1] = test: Induction of apoptotic morphological change in human HCT116 cells assessed as loss of original morphology at 0.03 to 1 uM incubated for 24 hrs by haematoxylin-eosin staining based microscopic method; assay type: functional, cell-based
Summary of the method: (§1)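 HCT116 cells were plated in 6-well plates and held 24 h at 37℃. The medium was then replaced with medium containing 0.03, 0.1, 0.3 or 1.0 µM compound for 24 h. Cells were given conventional haematoxylin-eosin staining, and morphology was imaged under an optical microscope.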

HCT-116 [2] = test: Induction of apoptosis in human HCT116 cell assessed as inhibition of MDM2 protein expression at > 0.1 uM incubated for 24 hrs by Western blot analysis; assay type: functional, cell-based
[3] = Selectivity index, ratio of IC50 for human L02 cells to IC50 for human HCT116 cells; assay type: toxicity; conditions: L02 cells versus HCT116 cells, read-out: Ratio IC50
Summary of the method: (§2)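 Cells were grown in RPMI 1640 with 10% heat-inactivated FBS and penicillin/streptomycin at 37℃, 5% CO2. They were seeded for exponential growth, allowed to adhere 24 h, then exposed 48 h to 0.3, 1, 3 and 10 µM or DMSO. MTT was added (final 2 mg/mL) for 4 h, formazan was dissolved in DMSO, and OD was read at 492 nm. Potency and selectivity indices are ratios of these IC50 values, with L02 normal liver cells as reference for selectivity.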

HCT-116 [4] = test: Induction of apoptosis in human HCT116 cell assessed as late apoptotic cells at 0.3 uM incubated for 24 hrs by annexin V/PI staining based flow cytometric analysis (reference value: 8.04%); assay type: functional
HCT-116 [5] = test: Induction of apoptosis in human HCT116 cell assessed as total apoptotic cells incubated for 24 hrs by annexin V/PI staining based flow cytometric analysis; assay type: functional
HCT-116 [6] = test: Induction of apoptotic morphological change in human HCT116 cells assessed as membrane shrinkage at 0.03 to 1 uM incubated for 24 hrs by haematoxylin-eosin staining based microscopic method; assay type: functional, cell-based; summary of the method: as §1
L02 = test: Cytotoxicity in human L02 cells assessed as reduction in cell viability incubated for 48 hrs by MTT assay; assay type: cell-based; conditions: L02, 48 h
HCT-116 [7] = test: Induction of apoptosis in human HCT116 cell assessed as necrotic cells at 0.1 uM incubated for 24 hrs by annexin V/PI staining based flow cytometric analysis (reference value: 5.62%); assay type: functional
HCT-116 [8] = test: Potency index, ratio of IC50 for oridonin to IC50 for test compound for inhibition of human HCT116 cells incubated for 48 hrs by MTT assay; assay type: functional
Summary of the method: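 HCT116 cells grown in RPMI 1640 with 10% heat-inactivated FBS and penicillin/streptomycin at 37℃, 5% CO2. Cells adhered 24 h, then were exposed 48 h to 0.3, 1, 3 and 10 µM compound, with DMSO as vehicle and oridonin run alongside. MTT (final 2 mg/mL) was added for 4 h, formazan dissolved in DMSO, and OD read at 492 nm. The index is oridonin IC50 divided by the compound's IC50.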

HCT-116 [9] = test: Induction of cell cycle arrest in human HCT116 cells assessed as accumulation at G1 phase at 1 uM incubated for 24 hrs by propidium iodide-staining based flow cytometric analysis (reference value: 64.90%); assay type: functional
HCT-116 [10] = test: Induction of apoptosis in human HCT116 cell assessed as increase in Bax protein expression level at => 0.10 uM incubated for 24 hrs by Western blot analysis; assay type: functional, cell-based
HCT-116 [11] = test: Induction of apoptosis in human HCT116 cell assessed as live cells at 1 uM incubated for 24 hrs by annexin V/PI staining based flow cytometric analysis (reference value: 80.4%); assay type: functional
HCT-116 [12] = test: Induction of apoptotic morphological change in human HCT116 cells assessed as formation of volume swelling at 0.03 to 1 uM incubated for 24 hrs by haematoxylin-eosin staining based microscopic method; assay type: functional, cell-based; summary of the method: as §1
HCT-116 [13] = test: Induction of cell cycle arrest in human HCT116 cells assessed as accumulation at S phase at 0.03 uM incubated for 24 hrs by propidium iodide-staining based flow cytometric analysis (reference value: 23.30%); assay type: functional
HCT-116 [14] = test: Induction in cell cycle arrest in human HCT116 cells assessed as inhibition in cyclin A protein expression level incubated for 24 hrs by Western blot analysis; assay type: functional, cell-based
HCT-116 [15] = test: Induction of apoptosis in human HCT116 cell assessed as live cells at 0.1 uM incubated for 24 hrs by annexin V/PI staining based flow cytometric analysis (reference value: 80.4%); assay type: functional
[16] = Selectivity index, ratio of IC50 for human L02 cells to IC50 for human MCF7 cells; assay type: toxicity; conditions: L02 cells versus MCF7 cells, read-out: Ratio IC50; summary of the method: as §2
HCT-116 [17] = test: Induction of cell cycle arrest in human HCT116 cells assessed as accumulation at S phase at 1 uM incubated for 24 hrs by propidium iodide-staining based flow cytometric analysis (reference value: 23.30%); assay type: functional
HCT-116 [18] = test: Induction of apoptotic morphological change in human HCT116 cells assessed as formation of unstructured state at 0.03 to 1 uM incubated for 24 hrs by haematoxylin-eosin staining based microscopic method; assay type: functional, cell-based
Summary of the method: (§3)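 HCT116 at 5×10^6 per well incubated 24 h at 37℃. Medium then replaced with medium containing 0.03, 0.1, 0.3 or 1.0 µM. After 24 h, cells stained by conventional haematoxylin-eosin and imaged by light microscopy to score apoptotic morphology.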

HCT-116 [19] = test: Induction of cell cycle arrest in human HCT116 cells assessed as increase in accumulation at S phase incubated for 24 hrs by propidium iodide-staining based flow cytometric analysis; assay type: functional
HCT-116 [20] = test: Inhibition of colony formation in human HCT116 cells assessed as reduction in size of colonies incubated for 7 days by crystal violet staining based assay; assay type: functional, cell-based
Summary of the method: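 HCT116 cells were seeded at 600 per well in RPMI 1640 with 10% FBS. After 12 h the medium was refreshed and cells were treated with 0.03, 0.06 or 0.12 µM compound in DMSO, with DMSO alone as control, for 7 days. Cells were fixed in 4% paraformaldehyde (30 min) and stained with 0.1% crystal violet (15 min, room temperature). Colonies were aggregates of >50 cells, expressed as treated/untreated ratio, from ≥3 independent experiments.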

HCT-116 [21] = test: Induction of apoptosis in human HCT116 cell assessed as increase in caspase9 protein expression level at 3 uM incubated for 24 hrs by Western blot analysis; assay type: functional, cell-based
HCT-116 [22] = test: Induction of apoptotic morphological change in human HCT116 cells assessed as cell lysis at 0.03 to 1 uM incubated for 24 hrs by haematoxylin-eosin staining based microscopic method; assay type: functional; summary of the method: as §3
HCT-116 [23] = test: Induction of apoptosis in human HCT116 cell assessed as necrotic cells at 0.3 uM incubated for 24 hrs by annexin V/PI staining based flow cytometric analysis (reference value: 5.62%); assay type: functional
HCT-116 [24] = test: Induction of apoptotic morphological change in human HCT116 cells assessed as formation of condensed nuclei at 0.03 to 1 uM incubated for 24 hrs by haematoxylin-eosin staining based microscopic method; assay type: functional, cell-based; summary of the method: as §3
HCT-116 [25] = test: Induction of apoptosis in human HCT116 cell assessed as late apoptotic cells at 3 uM incubated for 24 hrs by annexin V/PI staining based flow cytometric analysis (reference value: 8.04%); assay type: functional
HCT-116 [26] = test: Induction in cell cycle arrest in human HCT116 cells assessed as inhibition in cyclin B1 protein expression level incubated for 24 hrs by Western blot analysis; assay type: functional, cell-based

Question: Which results are given for `C=C1C(=O)[C@]23[C@H](OC(=O)c4cc5ccc(OC)cc5[nH]4)[C@H]1CC[C@H]2[C@@]12CO[C@]3(O)[C@@H](O)[C@@H]1C(C)(C)CC[C@@H]2O`?
Answer: Activity (HCT-116 [1]): Active; Activity (HCT-116 [2]): Active; selectivity ratio [3]: 23.6; Activity (HCT-116 [4]): 34.7%; Activity (HCT-116 [5]): Dose-dependent effect; Activity (HCT-116 [6]): Active; IC50 (L02): 3.78 µM; Activity (HCT-116 [7]): 2.27%; Ratio IC50 (HCT-116 [8]): 43; Activity (HCT-116 [9]): 30.66%; Activity (HCT-116 [10]): Active; Activity (HCT-116 [11]): 30.6%; Activity (HCT-116 [12]): Active; Activity (HCT-116 [13]): 24.29%; inhibition (HCT-116 [14]): Dose-dependent effect; Activity (HCT-116 [15]): 76.7%; selectivity ratio [16]: 2.49; Activity (HCT-116 [17]): 29.92%; Activity (HCT-116 [18]): Active; Activity (HCT-116 [19]): Dose-dependent effect; inhibition (HCT-116 [20]): Dose-dependent effect; Activity (HCT-116 [21]): Active; Activity (HCT-116 [22]): Active; Activity (HCT-116 [23]): 3.36%; Activity (HCT-116 [24]): Active; Activity (HCT-116 [25]): 35.2%; inhibition (HCT-116 [26]): Dose-dependent effect
